From PubChem BioAssay
hiPSC survival: hiPSC single-cell survival enhancement; survival enhancement, % at 20 µM; ATPlite luminescence; 100% = ROCK inhibitor wells, 0% = DMSO; 360,000 tested, 0.044% active; in the data active = survival enhancement above about 18%;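 also: cells exposed to compounds for 16 hours before the ATP read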
H9c2 protect: myocardial damage modulation in H9c2 cells; H9c2 cardiomyocytes, H2O2 injury protection, ATPLite, 2 h; protection from H2O2 cell death, % at 20 µM; AID 588492; 360,000 tested, 0.63% active;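 active = compounds giving at least 50% protection of heart cells from peroxide-induced death in the single-dose screen, raw or plate-pattern-corrected value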;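 also: 0% = DMSO wells with peroxide and 100% = DMSO wells without peroxide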
SENP1 inh: inhibitors of human SENP1 SUMO protease catalytic domain; Q9P0U3; recombinant SENP1 catalytic domain, CyPet-SUMO1-YPet FRET cleavage; inhibition, % at 10 µM; 360,000 tested, 0.21% active;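 active = inhibition at least 30% at 10 µM, raw YFP signal under a set limit, fluorescence ratio 0.5 to 1.5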;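 also: 0% = enzyme with DMSO and 100% = no enzyme wells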
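Assay system – human recombinant His6-tagged SENP1 catalytic domain enzyme · Input – SENP1 enzyme, 20 pM final · Buffer or medium – Tris pH 8 buffer plus EDTA, NaCl, BME, BSA, NP40, catalase · Schedule – 50 min reaction at room temperature · Technique – FRET read of cyan and yellow fluorescence · Control set – no-enzyme wells low, DMSO-plus-enzyme wells high control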
Arrestin-AP2 inh: inhibitors of human beta-arrestin and AP2 interaction | FITC-arrestin peptide / GST-AP2 beads, flow cytometry; AP2 beta2 appendage carries R879A mutation | inhibition, % at 10 µM | 340,000 tested, 0.31% active | AID 504490;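 active = inhibition above a set limit, near 3 SD of compounds lacking own fluorescence, cut at about 54% in these data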;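 also: plate controls were DMSO wells for no effect and 5 µM unlabelled arrestin peptide for full effect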
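test system = AP2 appendage R879A on GSH beads | buffer or medium = PBS plus Tween 20 (0.05%) and BSA (0.1%) | incubation = 12 min plus 1 h, RT | detection = bead flow cytometry, FITC channel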
FAS TE block: FAS thioesterase (human) inhibition | recombinant FAS-TE, OMFH fluorogenic substrate, fluorescence endpoint | P49327 | 360,000 tested, 0.67% active | inhibition, % at 15 µM;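 active = compounds whose normalised, plate-corrected inhibition of enzyme fluorescence in the single-dose primary screen is 50% or more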;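 also: 0% = DMSO with enzyme and 100% = substrate without enzyme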
NR3A LBD binder: modulates the human NR3A ligand-binding domain; NR3A LBD differential scanning fluorimetry, Tm shift; 0% = protein alone, 100% = glycine-bound protein; Tm shift relative to glycine control, % at 25 µM; 340,000 tested, 2.5% active; AID 1259313;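 active = melting temperature shift of at least 10% of the positive control shift, at one fixed dose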
FAS-TE conf: FAS thioesterase (human) inhibition, confirmation. recombinant FAS-TE, OMFH fluorogenic substrate, fluorescence. AID 624325. 2,300 tested, 45% active. shares compounds with FAS TE block. inhibition, % at 15 µM;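 active = compounds inhibiting the enzyme by at least 50% at 15 µM in any one of the replicates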;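 also: 0% = enzyme with DMSO only and 100% = wells lacking enzyme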
* = called active by the depositor; · = no result shown. Shown are actives, neighbours in structure and some others; about 4% of the full set was active somewhere.

SMILES	hiPSC survival	H9c2 protect	SENP1 inh	Arrestin-AP2 inh	FAS TE block	NR3A LBD binder	FAS-TE conf
COc1ccc2c(c1)C(=O)N1[C@H]3c4cc(Cl)ccc4OC[C@@H]3[C@H](c3ccccc3)[C@]1(C)C(=O)N2	1.9	-1.5	-3.7	-9.0	64.3*	-3.3	45.0*
CCOC1=C2[C@H](c3ccccc3)N(S(=O)(=O)c3ccc(C)cc3)C(C(C)(C)C)[C@H]2C(C#N)(C#N)C(C#N)(C#N)C1 (some centres undefined)	0.2	-13.0	1.1	·	77.5*	·	11.9
CC(C)(C)OC(=O)NCCCC[C@H](NC(=O)c1nc[nH]c1C(=O)NC1CCN(C(=O)OC(C)(C)C)CC1)C(=O)OC(C)(C)C	-0.2	28.2	0.3	7.9	84.1*	-10.2	58.8*
Cc1ccc(-n2[nH]c(C)c(/C=N/Nc3ccc([N+](=O)[O-])cc3[N+](=O)[O-])c2=O)cc1	-0.7	-24.5	3.3	6.4	55.1*	22.2*	54.6*
CC[C@@]12C(=O)N(c3cccc(Br)c3)C(=O)N1[C@H](c1cccc(C)c1)[C@@H]1C(=O)N(Cc3ccccc3)C(=O)[C@@H]12	0.0	4.5	-0.4	-11.9	55.2*	-9.7	31.5
COc1cc(-c2ccc(Nc3ccccc3C(=O)O)c(OC)c2)ccc1Nc1ccccc1C(=O)O	0.0	-1.8	-3.5	32.2	71.1*	38.5*	72.7*
OC[C@@H]1CN(Cc2ccc(Cl)cc2)C[C@H](n2cnc3c(NC4CCC4)ncnc32)O1	1.8	-5.3	2.4	·	-0.5	·	·
Nc1c(Cl)cc(-c2csc(N3CCCC3c3nc4cc(Cl)c(N5CCCCC5)cc4n3CCOCCO)n2)cc1Cl (centres undefined)	2.3	-4.6	-6.8	1.6	69.6*	-1.9	18.3
COc1ccc2c(c1)OC[C@H]1[C@H]2N2C(=O)c3ccc(C)cc3NC(=O)[C@@]2(C)[C@H]1c1ccccc1	-0.7	-0.5	-0.2	-0.7	90.3*	-5.0	40.3
O=C(COC(=O)c1cc([N+](=O)[O-])ccc1NCCO)Nc1ccc2c(c1)OCO2	0.1	6.9	-3.8	-2.5	77.4*	-3.6	51.4*
O=C(NC(Nc1ncc(S(=O)(=O)c2ccc([N+](=O)[O-])cc2)s1)(C(F)(F)F)C(F)(F)F)c1ccc(Cl)cc1	-2.8	-25.4	2.5	4.7	60.7*	9.8	43.6*
C[C@@H]1CN([C@@H](C)CO)C(=O)c2cc(Br)cnc2O[C@H]1CN(C)S(=O)(=O)c1cccs1	2.3	10.0	0.5	·	-8.7	·	·
O=C1c2cccc3c(N4CCOCC4)c([N+](=O)[O-])cc(c23)C(=O)N1c1cccc2ccccc12	9.3	-5.0	22.2	0.6	76.8*	-6.6	25.1
Cc1ccc(S(=O)(=O)N2[C@H](CC(=O)c3ccc(Cl)c(Cl)c3)OC[C@@H]2C)cc1	·	·	3.2	·	·	·	·
COc1ccc(CC(=O)Oc2ccc(C(C)(C)C)cc2)cc1S(=O)(=O)N1CCOCC1	-0.2	-8.2	1.6	-2.6	59.8*	-0.5	14.9
CC(C)C[C@H]1CN([C@@H](Cc2ccccc2)CN2CCC[C@@H]2CN2C(=O)C(=O)NC[C@@H]2Cc2ccccc2)C(=O)C(=O)N1CC1CCCCC1	0.0	-5.0	1.4	·	15.1	·	·
Cc1ccc(SCC(=O)OCC(=O)NCC2CCCCC2)cc1C	0.9	-2.4	4.4	12.8	-4.2	0.4	·
Cc1ccc2nc(-c3cccc(Br)c3)c(Cc3ccccc3)n2c1	0.1	-3.7	2.9	·	7.2	·	·
CCc1nc(SCC(=O)NCc2ccccc2)c2c(=O)n(C)c(=O)n(C)c2n1	-1.1	38.3	4.9	-8.9	1.5	4.0	·
O=C(NCCCCc1ccccc1)C1CC(c2cccc([N+](=O)[O-])c2)=NO1 (centres undefined)	2.6	-17.0	1.4	-7.8	66.1*	-1.3	75.9*
COc1ccc(OC)c(/C=N/N(C)c2ccccc2)c1	0.1	-10.3	0.5	1.1	21.5	·	·
OCCNc1ncnc2c1ncn2[C@H]1CN(Cc2ccc3c(c2)OCO3)C[C@@H](CO)O1	-0.9	8.7	2.7	·	-3.8	·	·
COc1ccccc1-c1cc(SC)c(C#N)c(=O)o1	-2.0	-24.5	-54.9	-6.0	54.9*	1.5	47.2*
COc1ccc(OC)c(NC(=O)C2(C)CCN2C(=O)CC2CC2)c1 (centres undefined)	-2.5	-2.6	0.2	·	-6.8	·	·
C[C@@]12CCC=C[C@H]1[C@H](c1ccccc1Br)N(Cc1ccccc1)C2=O	5.3	-16.7	-0.3	0.2	19.0	-0.7	·
SMILES	hiPSC survival	H9c2 protect	SENP1 inh	Arrestin-AP2 inh	FAS TE block	NR3A LBD binder	FAS-TE conf
O=C(OC1CC2CC1[C@H]1CCCCN1C2=O)N1CCN(C(=O)c2ccccc2)CC1 (some centres undefined)	0.2	·	2.4	·	-9.8	·	·
CCOC(=O)C1=C(C)N(CCCCCC(=O)O)C(=O)NC1c1cccc([N+](=O)[O-])c1 (centres undefined)	-2.4	-1.1	1.0	-6.8	-1.0	0.1	·
Cc1cccc(NC(=O)c2cccc(NC(=O)c3ccco3)c2)c1	0.0	5.0	0.0	5.9	0.2	0.8	·
Cc1cccc([C@@H]2[C@@H]3C(=O)N(Cc4ccccc4)C(=O)[C@@H]3[C@]3(Cc4ccccc4)C(=O)N(c4ccc(C(F)(F)F)cc4)C(=O)N23)c1	3.4	-3.2	1.1	-1.8	90.3*	-2.4	27.4
O=C(COc1ccccc1)Nc1nc(-c2ccc(S(=O)(=O)N3CCOCC3)cc2)cs1	-2.0	0.3	-0.9	5.3	85.5*	-3.0	57.9*
CC(C)n1nnnc1C1c2ccccc2C(=O)N1CCOc1ccccc1 (centres undefined)	-0.9	·	3.1	·	-4.6	·	·
O=[N+]([O-])c1ccc(NC(=S)NCCc2ccccc2)cc1	-1.3	-14.1	-2.2	3.0	53.2*	34.6*	38.2*
CC(C)(C)OC(=O)NCCCC[C@H](NC(=O)c1nc[nH]c1C(=O)NCC(=O)OCc1ccccc1)C(=O)OC(C)(C)C	-0.2	8.3	1.6	0.3	89.8*	-14.0	96.3*
COc1ccc(Cl)cc1NC(=O)c1cccc([N+](=O)[O-])c1O	-1.7	-14.2	-2.6	-19.1	-2.7	2.4	·
N#Cc1ccc(Oc2ccc(-c3nc4ccccc4nc3-c3ccccc3)cc2)cc1C#N	1.4	1.2	1.7	37.6	70.3*	-3.7	27.6
C=CCOC(=O)Nc1nc(CCNC(=O)OC(C)(C)C)c(C(=O)O)s1	·	·	-0.7	·	·	·	·
O=S(=O)(Nc1cccc(-c2ccc(N3CCCCCC3)nn2)c1)c1ccc(F)cc1	-0.3	-5.4	-0.2	2.0	62.4*	-3.4	10.6
CCC(=O)N1c2ccc(S(=O)(=O)N3CCN(c4ccc([N+](=O)[O-])cc4)CC3)cc2CC1C (centres undefined)	0.1	-6.7	-7.4	-10.9	63.6*	-0.5	23.9
COC(=O)N1C(=O)[C@](c2ccccc2)(C2CCCC2)N1C(=O)OC	0.2	79.9*	0.6	38.6	80.5*	0.2	90.4*
